In article PMC4232467 (Nature chemical biology, 2014):
≈ marks a conversion by molar mass, not a printed value.

What was measured:
Test in all cases: Susceptibility testing
Assay type in all cases: cell-based
[1] = test system: Citrobacter freundii (AmpC overproducer); settings: read-out: Minimum inhibitory concentrations (MICs; μg/mL) Citrobacter freundii
In short: (§1)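 Broth susceptibility testing of clinical isolates resistant to third-generation cephalosporins, run and read per CLSI guidelines. […] Compounds were dissolved in DMSO and diluted into Mueller Hinton medium, with DMSO kept below 5%. Values are the average of three independent experiments.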

[2] = test system: Enterobacter cloacae (AmpC overproducer); settings: read-out: Minimum inhibitory concentrations (MICs; μg/mL) Enterobacter cloacae
In short: as §1

[3] = test system: Escherichia coli (TEM-3) ESBL producer; settings: read-out: Minimum inhibitory concentrations (MICs; μg/mL) Escherichia coli (TEM-3)
In short: as §1

[4] = test system: Escherichia coli (CTX-M-14) ESBL producer; settings: read-out: Minimum inhibitory concentrations (MICs; μg/mL) Escherichia coli (CTX-M-14)
In short: as §1

## CO/N=C(\C(=O)N[C@@H]1C(=O)N2C(C(=O)O)=C(COC(C)=O)CS[C@H]12)c1csc(N)n1 [Cefotaxime, cefotaxime]
[1]
  MIC: 16 µg/mL (≈ 35.1 µM)
[2]
  MIC: 64 µg/mL (≈ 141 µM)
[3]
  MIC: 8 µg/mL (≈ 17.6 µM)
[4]
  MIC: 256 µg/mL (≈ 562 µM)
